Data on 13 compounds can be found in ChEMBL document CHEMBL3621177, “Modulation of the Interaction between a Peptide Ligand and a G Protein-Coupled Receptor by Halogen Atoms” (ACS Med Chem Lett, 2015).

For orientation: Ki means the equilibrium dissociation constant of an inhibitor or competing ligand from its target. Low readings indicate a stronger hold on the target, high ones a looser hold on the target.

Experiment [1] can be described thus: Displacement of [3H]diprenorphine from zebrafish mu opioid receptor expressed in HEK293 cell membranes by radioligand displacement assay. Also on record: species or system Danio rerio. Put shortly:
(§1)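 Competition binding on membranes from stably transfected HEK293 cells expressing the zebrafish μ, δ1a or δ1b receptor. Cells were grown to 80% confluence, harvested and pelleted before membrane preparation. [3H]-diprenorphine served as radioligand. Nonspecific binding was defined with 10 μM naloxone. Data were fitted to a one-site displacement model.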
For orientation: Displacement assays read how much labelled ligand stays bound in the presence of the test substance.

Experiment [2] in a line: Displacement of [3H]diprenorphine from zebrafish delta1b opioid receptor expressed in HEK293 cell membranes by radioligand displacement assay. Further details: species or system Danio rerio. Put shortly: as §1
A short description of experiment [3]: Displacement of [3H]diprenorphine from zebrafish delta1a opioid receptor expressed in HEK293 cell membranes by radioligand displacement assay. Further details: species or system Danio rerio. In short, it runs like this:
as §1

The species entered for another experiment is Danio rerio. As to the kind of experiment: Selectivity index, ratio of Ki for zebrafish delta1a opioid receptor to Ki for zebrafish mu opioid receptor.

`CC(C)C[C@H](NC(=O)[C@H](Cc1ccc(I)cc1)NC(=O)CNC(=O)CNC(=O)[C@@H](N)Cc1ccc(O)cc1)C(=O)O`: the figures for the Ki in experiment [1], in experiment [2] and in experiment [3] were 540 nM, 52.9 nM and 44.6 nM, respectively.

Take `NC(=O)[C@H](Cc1ccc(Br)cc1)NC(=O)[C@H](Cc1c[nH]c2ccccc12)NC(=O)[C@@H]1CCCN1C(=O)[C@@H](N)Cc1ccc(O)cc1`: the figures for the Ki in experiment [1], in experiment [2] and in experiment [3] were 135 nM, 2680 nM and 1900 nM, respectively.

Take `CC(C)C[C@H](NC(=O)[C@H](Cc1ccc(Cl)cc1)NC(=O)CNC(=O)CNC(=O)[C@@H](N)Cc1ccc(O)cc1)C(=O)O`: the inhibition constant Ki is 312 nM in experiment [1], 40.6 nM in experiment [2] and 44.5 nM in experiment [3].

With `CC(C)C[C@H](NC(=O)[C@H](Cc1ccccc1F)NC(=O)CNC(=O)CNC(=O)[C@@H](N)Cc1ccc(O)cc1)C(=O)O`, the Ki in experiment [1] was 2230 nM; in experiment [2], 91.1 nM; in experiment [3], 115 nM.

For the compound `NC(=O)[C@H](Cc1ccc(Cl)cc1)NC(=O)[C@H](Cc1c[nH]c2ccccc12)NC(=O)[C@@H]1CCCN1C(=O)[C@@H](N)Cc1ccc(O)cc1`, the results for the Ki in experiment [1], in experiment [2] and in experiment [3] were 71.9 nM, 2330 nM and 1700 nM, respectively.

Consider `CC(C)C[C@H](NC(=O)[C@H](Cc1ccc(F)cc1)NC(=O)CNC(=O)CNC(=O)[C@@H](N)Cc1ccc(O)cc1)C(=O)O`, for which the inhibition constant Ki in experiment [1] was 210 nM; in experiment [2], 10.6 nM; in experiment [3] it was 11.7 nM.

On to `NC(=O)[C@H](Cc1ccc(I)cc1)NC(=O)[C@H](Cc1c[nH]c2ccccc12)NC(=O)[C@@H]1CCCN1C(=O)[C@@H](N)Cc1ccc(O)cc1`, for which the Ki in experiment [1] stood at 294 nM; in experiment [2], 1960 nM; in experiment [3], 1590 nM.

As to `CC(C)C[C@H](NC(=O)[C@H](Cc1ccccc1Br)NC(=O)CNC(=O)CNC(=O)[C@@H](N)Cc1ccc(O)cc1)C(=O)O`, the Ki in experiment [1] worked out at 1430 nM; in experiment [2], 32.3 nM; in experiment [3], 24.2 nM.

`CC(C)C[C@H](NC(=O)[C@H](Cc1ccccc1Cl)NC(=O)CNC(=O)CNC(=O)[C@@H](N)Cc1ccc(O)cc1)C(=O)O`: the inhibition constant (Ki) was found to be 1210 nM in experiment [1], 57.2 nM in experiment [2] and 42.8 nM in experiment [3].

In the case of `NC(=O)[C@H](Cc1ccc(F)cc1)NC(=O)[C@H](Cc1c[nH]c2ccccc12)NC(=O)[C@@H]1CCCN1C(=O)[C@@H](N)Cc1ccc(O)cc1`, the inhibition constant (Ki) in experiment [1] turned out to be 51.6 nM; in experiment [2], 4800 nM; in experiment [3] it was 5330 nM.

`CC(C)C[C@H](NC(=O)[C@H](Cc1ccccc1I)NC(=O)CNC(=O)CNC(=O)[C@@H](N)Cc1ccc(O)cc1)C(=O)O`: the Ki came to 401 nM in experiment [1], 28.5 nM in experiment [2] and 15.5 nM in experiment [3].

Turning to `NC(=O)[C@H](Cc1ccccc1)NC(=O)[C@H](Cc1c[nH]c2ccccc12)NC(=O)[C@@H]1CCCN1C(=O)[C@@H](N)Cc1ccc(O)cc1` [ENDOMORPHIN-1], in the experiment listed under Danio rerio, the Ratio Ki is 258. The Ki was 32.8 nM in experiment [1], 6200 nM in experiment [2] and 8470 nM in experiment [3].

Regarding `CC(C)C[C@H](NC(=O)[C@H](Cc1ccc(Br)cc1)NC(=O)CNC(=O)CNC(=O)[C@@H](N)Cc1ccc(O)cc1)C(=O)O`, the Ki in experiment [1] stood at 287 nM; in experiment [2] it was 27.6 nM; in experiment [3], 34.1 nM.
